Reference: ChEMBL document CHEMBL5620421, “2,6-Disubstituted 7-(naphthalen-2-ylmethyl)-7H-purines as a new class of potent antitubercular agents inhibiting DprE1” (Eur J Med Chem, 2023)
≈ marks a conversion by molar mass, not a printed value. Calls of active or inactive are those of the source. The rule behind the calls is not given here.

Legend:
[1] = Selectivity index, ratio of IC50 for cytotoxicity against human HepG2 cells by MTT assay to MIC99 for antitubercular activity against Mycobacterium tuberculosis CNCTC My 331/88 (H37Rv) assessed as inhibition of bacterial growth measured after 14 days of incubation; format: functional; conditions: time 14 day
Outline: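 HepG2 cells, 15 × 10³/well, were attached overnight and exposed 24 h to serial dilutions (DMSO ≤1%). Read by MTT at 0.5 mg/mL for 1 h and 570 nm. IC50 from 4-parameter regression, three independent experiments in triplicate. SI is HepG2 IC50 divided by H37Rv MIC99.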

[2] = tested on: Mycobacterium tuberculosis; assay: Antitubercular activity against Mycobacterium tuberculosis CNCTC My 331/88 (H37Rv) assessed as inhibition of bacterial growth measured after 14 days of incubation by Sulas semisynthetic medium based assay; format: functional; conditions: 336 h, time 14 day
Outline: (§1)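 Micromethod MIC in Sula's semisynthetic medium. MIC is the lowest concentration inhibiting >99% of the mycobacterial population. Isoniazid was the standard drug.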

[3] = Aqueous solubility of compound incubated for 20 mins by UV-Visible spectrophotometric analysis; format: physicochemical; conditions: buffer
Outline: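 Solubility in ultrapure water containing 5% DMSO. Absorbance taken at each compound's λmax and compared with a six-point calibration made by serial dilution of a 50 μM standard, fitted by linear regression. Over-saturated solutions were sonicated at 37 °C for 10 min and centrifuged at 8000 RPM for 10 min. Supernatant absorbance was read, after dilution with 5% DMSO/water if above the calibration range.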

[4] = tested on: H9c2; assay: Cytotoxicity against rat H9c2 cells assessed as cell viability at 50 uM incubated for 72 hrs by MTT spectrophotometric analysis relative to control; format: functional; conditions: read-out: Activity
Outline: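 HepG2 or rat H9c2 cells in DMEM with FBS, seeded at 10,000 cells/well. Treated 24 h later for 72 h, with 0.1% DMSO vehicle and 1% Triton X-100 as controls. MTT added (3 mg/mL solution) for 2 h at 37 °C, then cells lysed in isopropanol/0.1 M HCl/5% Triton X-100. Read at 570 nm minus 690 nm. Viability expressed as % of vehicle; IC50 derived where reached. At least four independent experiments.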

[5] = tested on: Escherichia coli; assay: Antibacterial activity against Escherichia coli A1235 assessed as inhibition of bacterial growth incubated for 24 to 48 hrs by microdilution broth method; format: functional, organism-based; conditions: time 24-48 hrs
Outline: (§2)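 Clinical isolates kept at –70 °C and subcultured twice on Mueller-Hinton agar, using the second subculture. Broth microdilution in Mueller-Hinton broth at pH 7.4 with two-fold serial compound dilutions and DMSO ≤1% final. Inoculum was 10 μL of a 1.5 × 10⁸ CFU/mL suspension. Incubated at 36 °C ± 1 °C and read at 24 h and 48 h. MIC taken as 95% growth inhibition.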

[6] = tested on: Pseudomonas aeruginosa; assay: Antibacterial activity against multidrug-resistant Pseudomonas aeruginosa A1245 assessed as inhibition of bacterial growth incubated for 24 to 48 hrs by microdilution broth method; format: functional, organism-based; conditions: time 24-48 hrs
Outline: (§3)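 Clinical isolates, stored at −70 °C, were passaged twice on Mueller-Hinton agar. Broth microdilution in Mueller-Hinton broth, pH 7.4, with twofold serial dilutions. DMSO was at most 1% final. Inoculum 1.5 × 10⁸ CFU/mL suspension. MIC is 95% growth inhibition, read after 24 and 48 h at 36 °C.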

[7] = tested on: Staphylococcus aureus; assay: Antibacterial activity against Staphylococcus aureus C1947 assessed as inhibition of bacterial growth incubated for 24 to 48 hrs by microdilution broth method; format: functional, organism-based; conditions: time 24-48 hrs; outline: as §2
[8] = tested on: Staphylococcus epidermidis; assay: Antibacterial activity against Staphylococcus epidermidis C1936 assessed as inhibition of bacterial growth incubated for 24 to 48 hrs by microdilution broth method; format: functional, organism-based; conditions: time 24-48 hrs; outline: as §2
[9] = tested on: Mycobacterium tuberculosis; assay: Antitubercular activity against Mycobacterium tuberculosis CNCTC My 331/88 (H37Rv) assessed as inhibition of bacterial growth measured after 21 days of incubation by Sulas semisynthetic medium based assay; format: functional; conditions: 504 h, time 21 day; outline: as §1
[10] = tested on: Mycobacterium tuberculosis; assay: Antimycobacterial activity against MDR clinical isolate Mycobacterium tuberculosis 9449/2007 assessed as inhibition of mycobacterial growth measured after 14 to 21 days of incubation by Sulas semisynthetic medium based assay; format: functional; conditions: time 14-21 day
Outline: (§4)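 Clinical MDR/XDR M. tuberculosis isolates were tested by the Sula's semisynthetic medium micromethod. Compounds in DMSO at 1000 to 0.5 μmol/L, in twofold-type steps. Incubation at 37 °C, read at 14 and 21 days. MIC99 is the lowest concentration inhibiting >99% of growth. Drug resistance or susceptibility of each isolate is to amikacin, clofazimine, gentamicin, ofloxacin, streptomycin and the others listed.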

[11] = tested on: Mycobacterium tuberculosis; assay: Antimycobacterial activity against XDR clinical isolate Mycobacterium tuberculosis 9449/2007 assessed as inhibition of mycobacterial growth measured after 14 to 21 days of incubation by Sulas semisynthetic medium based assay; format: functional; conditions: time 14-21 day; outline: as §4
[12] = tested on: Klebsiella pneumoniae; assay: Antibacterial activity against ESBL negative Klebsiella pneumoniae C1950 assessed as inhibition of bacterial growth incubated for 24 to 48 hrs by microdilution broth method; format: functional, organism-based; conditions: time 24-48 hrs; outline: as §2
[13] = tested on: Enterococcus faecium; assay: Antibacterial activity against vancomycin-resistant Enterococcus faecium assessed as inhibition of bacterial growth incubated for 24 to 48 hrs by microdilution broth method; format: functional, organism-based; conditions: time 24-48 hrs; outline: as §3
[14] = tested on: Staphylococcus aureus; assay: Antibacterial activity against methicilin-resistant Staphylococcus aureus C1923 assessed as inhibition of bacterial growth incubated for 24 to 48 hrs by microdilution broth method; format: functional, organism-based; conditions: time 24-48 hrs; outline: as §3
[15] = Intrinsic clearance in human liver microsomes at 3 uM incubated for 5 to 45 min in presence of NADPH by LC-MS analysis; format: ADME, Microsome; conditions: time 5-45 min, read-out: CLH
[16] = tested on: HepG2; assay: Cytotoxicity against human HepG2 cells incubated for 24 hrs by MTT assay; format: functional, cell-based; conditions: HepG2, 24 h
Outline: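 HepG2 cells in DMEM with 10% FBS, seeded at 15 × 10³ cells/well and attached overnight. Exposed for 24 h to serial dilutions prepared from DMSO stocks, final DMSO ≤1%. Then given fresh medium with 0.5 mg/mL MTT for 1 h at 37 °C. Formazan dissolved in DMSO and read at 570 nm. IC50 from 4-parameter nonlinear regression; three independent experiments in triplicate, mean ± SD.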

[17] = tested on: Mycobacterium tuberculosis; assay: Antimycobacterial activity against MDR clinical isolate Mycobacterium tuberculosis 7357/1998 assessed as inhibition of mycobacterial growth measured after 14 to 21 days of incubation by Sulas semisynthetic medium based assay; format: functional; conditions: time 14-21 day; outline: as §4
[18] = tested on: Mycobacterium tuberculosis; assay: Antimycobacterial activity against MDR clinical isolate Mycobacterium tuberculosis 234/2005 assessed as inhibition of mycobacterial growth measured after 14 to 21 days of incubation by Sulas semisynthetic medium based assay; format: functional; conditions: time 14-21 day; outline: as §4
[19] = tested on: Mycobacterium tuberculosis; assay: Antimycobacterial activity against XDR clinical isolate Mycobacterium tuberculosis PRAHA 1 assessed as inhibition of mycobacterial growth measured after 14 to 21 days of incubation by Sulas semisynthetic medium based assay; format: functional; conditions: time 14-21 day; outline: as §4
[20] = tested on: Mycobacterium tuberculosis; assay: Antimycobacterial activity against XDR clinical isolate Mycobacterium tuberculosis 7357/1998 assessed as inhibition of mycobacterial growth measured after 14 to 21 days of incubation by Sulas semisynthetic medium based assay; format: functional; conditions: time 14-21 day; outline: as §4

In the case of Nc1nc(N2CCOCC2)nc2ncn(Cc3ccc4ccccc4c3)c12, the “Selectivity Index” value [1] is reported as greater than 125, the MIC99 [2] is reported as 1 µM (≈ 0.36 µg/mL) and the solubility at 20 min [3] is reported as 97.7 µM (≈ 35.2 µg/mL). For the same compound, the viability at 50 µM [4] was 91.7%, the Activity [5] was “inactive” and the Activity [6] was “inactive”. The Activity [7] was “inactive”, the Activity [8] was “inactive” and the MIC99 [9] was 2 µM (≈ 0.721 µg/mL). For the same compound, the MIC99 [10] was 2 µM (≈ 0.721 µg/mL), the MIC99 [11] was 4 µM (≈ 1.44 µg/mL) and the Activity [12] was “inactive”. The Activity [13] was “inactive”, the Activity [14] was “inactive” and the microsomal CLint at 3 µM [15] was 16.8 µL/min/mg. For the same compound, the IC50 [16] was greater than 125 µM.
For O=c1[nH]c(N2CCCCC2)nc2ncn(Cc3ccc4ccccc4c3)c12, the “Selectivity Index” value [1] was 43.6, the MIC99 [2] was 2 µM (≈ 0.719 µg/mL) and the solubility at 20 min [3] was 8.4 µM (≈ 3.02 µg/mL). The viability at 50 µM [4] was 79.4%, the Activity [5] was “inactive” and the Activity [6] was “inactive”. The Activity [7] was “inactive”, the Activity [8] was “inactive” and the MIC99 [9] was 4 µM (≈ 1.44 µg/mL). It also gave an MIC99 [17] of 16 µM (≈ 5.75 µg/mL), an MIC99 [18] of 16 µM (≈ 5.75 µg/mL) and an MIC99 [10] of 8 µM (≈ 2.88 µg/mL). The MIC99 [11] was 16 µM (≈ 5.75 µg/mL), the Activity [12] was “inactive” and the MIC99 [19] was 16 µM (≈ 5.75 µg/mL). For the same compound, the MIC99 [20] was 16 µM (≈ 5.75 µg/mL), the Activity [13] was “inactive” and the Activity [14] was “inactive”. The microsomal CLint at 3 µM [15] was 77.9 µL/min/mg and the IC50 [16] was 87.2 µM.
In the case of O=c1[nH]c(N2CCSCC2)nc2ncn(Cc3ccc4ccccc4c3)c12, the “Selectivity Index” value [1] is reported as 16, the MIC99 [2] is reported as 2 µM (≈ 0.755 µg/mL) and the solubility at 20 min [3] is reported as 9.3 µM (≈ 3.51 µg/mL). The viability at 50 µM [4] was 97.1%, the Activity [5] was “inactive” and the Activity [6] was “inactive”. The Activity [7] was “inactive”, the Activity [8] was “inactive” and the MIC99 [9] was 4 µM (≈ 1.51 µg/mL). For the same compound, the MIC99 [17] was 16 µM (≈ 6.04 µg/mL), the MIC99 [18] was 16 µM (≈ 6.04 µg/mL) and the MIC99 [10] was 8 µM (≈ 3.02 µg/mL). For the same compound, the MIC99 [11] was 16 µM (≈ 6.04 µg/mL), the Activity [12] was “inactive” and the MIC99 [19] was 16 µM (≈ 6.04 µg/mL). For the same compound, the MIC99 [20] was 16 µM (≈ 6.04 µg/mL), the Activity [13] was “inactive” and the Activity [14] was “inactive”. It also gave a microsomal CLint at 3 µM [15] of 127 µL/min/mg and an IC50 [16] greater than 32 µM.
For O=c1[nH]c(N2CCOCC2)nc2ncn(Cc3ccc4ccccc4c3)c12, the “Selectivity Index” value [1] was 31.25, the MIC99 [2] was 4 µM (≈ 1.45 µg/mL) and the solubility at 20 min [3] was 46.9 µM (≈ 16.9 µg/mL). For the same compound, the viability at 50 µM [4] was 86%, the Activity [5] was “inactive” and the Activity [6] was “inactive”. The Activity [7] was “inactive”, the Activity [8] was “inactive” and the MIC99 [9] was 4 µM (≈ 1.45 µg/mL). It also gave an MIC99 [17] of 32 µM (≈ 11.6 µg/mL), an MIC99 [18] of 16 µM (≈ 5.78 µg/mL) and an MIC99 [10] of 32 µM (≈ 11.6 µg/mL). The MIC99 [11] was 64 µM (≈ 23.1 µg/mL), the Activity [12] was “inactive” and the MIC99 [19] was 64 µM (≈ 23.1 µg/mL). The MIC99 [20] was 64 µM (≈ 23.1 µg/mL), the Activity [13] was “inactive” and the Activity [14] was “inactive”. For the same compound, the microsomal CLint at 3 µM [15] was 12.6 µL/min/mg and the IC50 [16] was greater than 125 µM.
With CCOc1nc(N2CCOCC2)nc2ncn(Cc3ccc4ccccc4c3)c12 the “Selectivity Index” value [1] was 43.45, the MIC99 [2] was 1 µM (≈ 0.389 µg/mL) and the solubility at 20 min [3] was 81.3 µM (≈ 31.7 µg/mL). For the same compound, the viability at 50 µM [4] was 94.8%, the Activity [5] was “inactive” and the Activity [6] was “inactive”. The Activity [7] was “inactive”, the Activity [8] was “inactive” and the MIC99 [9] was 2 µM (≈ 0.779 µg/mL). The MIC99 [10] was 2 µM (≈ 0.779 µg/mL), the MIC99 [11] was 4 µM (≈ 1.56 µg/mL) and the Activity [12] was “inactive”. For the same compound, the Activity [13] was “inactive”, the Activity [14] was “inactive” and the microsomal CLint at 3 µM [15] was 24.4 µL/min/mg. The IC50 [16] was 43.5 µM.
